From ChEMBL document CHEMBL3414433, “Discovery and profiling of a selective and efficacious Syk inhibitor” (J Med Chem, 2015)
Calls of active or inactive are those of the source. The calls are words filed in the database; no cut-off is given here.

What was measured:
hERG (KCNH2) = hERG (KCNH2) (Homo sapiens, UniProt Q12809); experiment: Inhibition of human ERG at 10 uM by manual patch clamp assay relative to control
[1] = Mean residence time in Beagle dog at 0.1 mg/kg, iv and 0.3 mg/kg, po; type: ADME, organism-based, Canis lupus familiaris; conditions: in vivo
Summary of the method: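 Beagle dogs dosed one-in-one. The i.v. dose was 0.1 mg/kg in NMP/PEG200 (3:7), and the p.o. dose was 0.3 mg/kg in MC/water (0.5:99.5). Blood levels were followed after each route.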

[2] = target: Mitotic checkpoint serine/threonine-protein kinase BUB1 (Homo sapiens, UniProt O43683); experiment: Competitive binding affinity to human BUB1
[3] = target: Proto-oncogene tyrosine-protein kinase ROS (Homo sapiens, UniProt P08922); experiment: Competitive binding affinity to human ROS1
[4] = Drug uptake in Lewis rat blood at 22 mg/kg, po measured after 24 hrs; type: ADME, organism-based; parameters: dose 22 mg/kg, route oral; conditions: read-out: Drug uptake
Summary of the method: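 Single oral dose of 22 mg/kg to Lewis rats; blood sampled at 2, 4 and 24 h after dosing for compound level and ex vivo FcγR-induced phospho-SLP76 in peripheral blood monocytes.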

Rattus norvegicus = experiment: Increase in body weight gain in Lewis rat collagen-induced arthritis model at 3 to 30 mg/kg, po qd administered on day 15 post immunization measured up to day 28; type: functional, organism-based
Summary of the method: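 Lewis rats with collagen-induced arthritis, randomized once joints swelled and given 3, 10 or 30 mg/kg p.o. once daily from day 15 to 28; animals weighed regularly throughout, compared against vehicle-treated rats.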

[5] = Drug uptake in blood of Lewis rat collagen-induced arthritis model at 10 mg/kg, po qd administered on day 15 post immunization measured at 8 hrs on day 18; type: ADME, organism-based; parameters: dose 10 mg/kg, route oral; conditions: read-out: Drug uptake
Summary of the method: (§1)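 Collagen-arthritic Lewis rats given 3, 10 or 30 mg/kg p.o. once daily from day 15; blood levels measured on day 18 (third day of treatment) at 4, 8 and 24 h after dosing.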

[6] = Drug uptake in blood of Lewis rat collagen-induced arthritis model at 3 mg/kg, po qd administered on day 15 post immunization measured at 24 hrs on day 18; type: ADME, organism-based; parameters: dose 3 mg/kg, route oral; conditions: read-out: Drug uptake; summary of the method: as §1

Sequence of Proto-oncogene tyrosine-protein kinase ROS (P08922 whole entry): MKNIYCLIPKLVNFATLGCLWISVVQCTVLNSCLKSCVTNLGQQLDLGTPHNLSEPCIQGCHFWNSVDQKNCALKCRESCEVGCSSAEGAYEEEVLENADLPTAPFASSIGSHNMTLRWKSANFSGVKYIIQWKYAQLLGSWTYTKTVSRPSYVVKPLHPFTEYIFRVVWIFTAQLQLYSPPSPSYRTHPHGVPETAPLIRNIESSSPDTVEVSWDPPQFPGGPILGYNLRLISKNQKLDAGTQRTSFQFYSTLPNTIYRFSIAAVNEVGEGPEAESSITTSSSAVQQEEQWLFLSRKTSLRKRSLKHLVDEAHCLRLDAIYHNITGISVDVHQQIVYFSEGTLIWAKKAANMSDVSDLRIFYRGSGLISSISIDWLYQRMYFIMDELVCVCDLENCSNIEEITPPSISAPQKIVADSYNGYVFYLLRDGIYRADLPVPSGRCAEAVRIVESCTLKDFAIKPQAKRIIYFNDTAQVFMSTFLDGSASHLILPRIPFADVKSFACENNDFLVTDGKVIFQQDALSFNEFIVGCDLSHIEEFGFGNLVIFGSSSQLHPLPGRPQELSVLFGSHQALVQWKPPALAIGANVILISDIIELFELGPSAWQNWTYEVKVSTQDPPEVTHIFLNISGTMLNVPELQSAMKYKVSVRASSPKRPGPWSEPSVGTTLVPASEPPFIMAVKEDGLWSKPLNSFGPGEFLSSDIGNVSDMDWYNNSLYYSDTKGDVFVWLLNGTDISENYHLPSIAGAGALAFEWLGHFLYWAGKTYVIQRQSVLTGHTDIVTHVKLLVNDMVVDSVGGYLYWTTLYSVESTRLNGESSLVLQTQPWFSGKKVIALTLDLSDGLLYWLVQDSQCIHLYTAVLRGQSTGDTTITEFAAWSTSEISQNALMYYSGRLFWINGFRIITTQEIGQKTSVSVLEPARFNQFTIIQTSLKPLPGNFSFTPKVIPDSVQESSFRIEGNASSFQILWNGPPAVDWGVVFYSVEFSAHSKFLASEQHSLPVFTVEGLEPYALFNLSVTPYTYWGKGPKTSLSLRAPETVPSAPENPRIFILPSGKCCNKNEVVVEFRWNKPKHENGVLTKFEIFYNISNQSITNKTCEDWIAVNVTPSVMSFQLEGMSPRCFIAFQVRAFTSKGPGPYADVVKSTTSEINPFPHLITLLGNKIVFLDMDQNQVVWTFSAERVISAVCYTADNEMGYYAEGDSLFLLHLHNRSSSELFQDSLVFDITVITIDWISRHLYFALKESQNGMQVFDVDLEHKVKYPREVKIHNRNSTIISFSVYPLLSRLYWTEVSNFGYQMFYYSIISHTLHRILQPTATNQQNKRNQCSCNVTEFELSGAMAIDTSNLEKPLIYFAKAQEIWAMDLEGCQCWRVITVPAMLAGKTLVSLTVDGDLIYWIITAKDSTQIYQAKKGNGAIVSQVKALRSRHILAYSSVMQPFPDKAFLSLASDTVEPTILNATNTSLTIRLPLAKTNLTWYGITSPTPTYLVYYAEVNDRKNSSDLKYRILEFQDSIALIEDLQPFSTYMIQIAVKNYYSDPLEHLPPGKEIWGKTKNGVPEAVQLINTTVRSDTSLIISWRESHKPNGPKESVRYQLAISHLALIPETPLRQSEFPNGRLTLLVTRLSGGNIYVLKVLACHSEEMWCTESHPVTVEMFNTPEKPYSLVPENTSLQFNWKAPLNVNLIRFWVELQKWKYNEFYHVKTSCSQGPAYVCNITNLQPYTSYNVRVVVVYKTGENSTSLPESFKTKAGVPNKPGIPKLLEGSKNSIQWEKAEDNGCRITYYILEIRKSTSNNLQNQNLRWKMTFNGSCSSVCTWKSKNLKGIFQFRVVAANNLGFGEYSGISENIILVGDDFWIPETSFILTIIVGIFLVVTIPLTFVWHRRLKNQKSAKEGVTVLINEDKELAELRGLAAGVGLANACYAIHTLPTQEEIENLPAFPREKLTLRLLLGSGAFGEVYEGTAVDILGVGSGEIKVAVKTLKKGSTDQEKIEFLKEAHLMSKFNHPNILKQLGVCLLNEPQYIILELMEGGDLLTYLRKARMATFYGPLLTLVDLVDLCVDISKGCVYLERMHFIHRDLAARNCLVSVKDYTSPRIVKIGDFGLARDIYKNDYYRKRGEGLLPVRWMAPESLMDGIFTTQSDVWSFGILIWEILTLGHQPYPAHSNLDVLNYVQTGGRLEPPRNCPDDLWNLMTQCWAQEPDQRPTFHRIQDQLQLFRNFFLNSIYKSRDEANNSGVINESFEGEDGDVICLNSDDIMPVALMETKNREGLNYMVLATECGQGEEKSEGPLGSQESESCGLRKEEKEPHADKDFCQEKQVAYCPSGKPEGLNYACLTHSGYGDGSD
Sequence of Mitotic checkpoint serine/threonine-protein kinase BUB1 (O43683 whole entry): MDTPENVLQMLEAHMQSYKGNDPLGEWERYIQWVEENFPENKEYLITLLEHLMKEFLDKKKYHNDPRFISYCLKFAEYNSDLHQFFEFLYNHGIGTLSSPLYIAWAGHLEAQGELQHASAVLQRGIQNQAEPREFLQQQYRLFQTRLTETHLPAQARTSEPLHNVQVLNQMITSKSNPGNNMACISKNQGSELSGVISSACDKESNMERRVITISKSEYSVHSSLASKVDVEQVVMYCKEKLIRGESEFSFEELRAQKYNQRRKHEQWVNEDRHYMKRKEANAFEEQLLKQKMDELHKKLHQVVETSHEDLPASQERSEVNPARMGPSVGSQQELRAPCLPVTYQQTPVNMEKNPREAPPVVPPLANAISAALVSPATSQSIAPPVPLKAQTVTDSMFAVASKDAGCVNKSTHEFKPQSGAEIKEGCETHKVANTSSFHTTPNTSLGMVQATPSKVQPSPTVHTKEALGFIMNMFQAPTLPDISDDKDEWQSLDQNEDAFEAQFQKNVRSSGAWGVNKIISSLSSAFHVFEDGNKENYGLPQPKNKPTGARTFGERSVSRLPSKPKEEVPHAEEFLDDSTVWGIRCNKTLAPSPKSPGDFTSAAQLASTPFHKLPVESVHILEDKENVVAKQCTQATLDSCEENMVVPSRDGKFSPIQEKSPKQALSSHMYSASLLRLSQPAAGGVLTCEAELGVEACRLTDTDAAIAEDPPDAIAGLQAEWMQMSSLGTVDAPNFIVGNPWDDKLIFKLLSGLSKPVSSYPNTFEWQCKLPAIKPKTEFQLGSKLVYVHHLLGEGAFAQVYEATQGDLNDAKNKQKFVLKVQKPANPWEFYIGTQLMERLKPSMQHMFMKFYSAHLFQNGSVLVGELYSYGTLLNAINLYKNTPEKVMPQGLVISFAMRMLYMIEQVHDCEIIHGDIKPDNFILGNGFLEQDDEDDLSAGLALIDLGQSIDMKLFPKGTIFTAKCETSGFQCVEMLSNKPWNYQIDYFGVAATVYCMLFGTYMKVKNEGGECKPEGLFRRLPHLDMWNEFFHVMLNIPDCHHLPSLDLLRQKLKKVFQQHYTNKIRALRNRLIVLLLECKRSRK
Sequence of hERG (KCNH2) (Q12809 whole entry): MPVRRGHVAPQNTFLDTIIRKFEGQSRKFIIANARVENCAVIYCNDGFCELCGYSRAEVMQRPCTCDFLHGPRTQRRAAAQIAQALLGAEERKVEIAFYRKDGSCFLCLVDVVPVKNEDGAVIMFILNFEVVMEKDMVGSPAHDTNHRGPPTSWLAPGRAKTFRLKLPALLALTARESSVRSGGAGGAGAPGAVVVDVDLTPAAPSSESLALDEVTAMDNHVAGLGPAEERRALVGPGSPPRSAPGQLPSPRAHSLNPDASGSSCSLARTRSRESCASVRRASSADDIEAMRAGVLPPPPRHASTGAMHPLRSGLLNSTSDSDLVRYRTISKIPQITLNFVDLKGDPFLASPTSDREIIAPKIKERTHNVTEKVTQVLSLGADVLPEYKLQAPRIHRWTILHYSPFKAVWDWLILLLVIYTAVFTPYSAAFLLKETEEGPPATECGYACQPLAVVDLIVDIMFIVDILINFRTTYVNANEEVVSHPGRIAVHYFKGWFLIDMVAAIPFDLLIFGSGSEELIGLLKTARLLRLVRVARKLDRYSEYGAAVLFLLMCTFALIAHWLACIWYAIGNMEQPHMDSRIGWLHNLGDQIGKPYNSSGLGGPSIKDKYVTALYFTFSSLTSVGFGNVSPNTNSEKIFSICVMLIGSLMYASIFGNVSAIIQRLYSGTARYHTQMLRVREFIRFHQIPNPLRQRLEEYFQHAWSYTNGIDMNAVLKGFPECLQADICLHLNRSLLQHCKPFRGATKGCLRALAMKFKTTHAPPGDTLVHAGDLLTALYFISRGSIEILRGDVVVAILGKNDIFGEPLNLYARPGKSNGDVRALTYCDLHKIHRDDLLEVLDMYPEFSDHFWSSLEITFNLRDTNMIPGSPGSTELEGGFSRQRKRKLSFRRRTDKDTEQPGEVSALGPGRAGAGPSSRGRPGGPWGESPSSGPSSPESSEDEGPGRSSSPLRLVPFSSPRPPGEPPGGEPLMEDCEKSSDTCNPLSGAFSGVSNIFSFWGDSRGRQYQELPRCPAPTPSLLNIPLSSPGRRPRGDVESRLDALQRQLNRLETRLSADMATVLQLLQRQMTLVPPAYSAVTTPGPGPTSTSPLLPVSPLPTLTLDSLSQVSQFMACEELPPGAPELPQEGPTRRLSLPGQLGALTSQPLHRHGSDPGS

NC(=O)c1nnc(N[C@@H]2CCCC[C@@H]2N)nc1Nc1cccc2cc[nH]c12
inhibition at 10 µM (hERG (KCNH2)): 0%
MRT [1]: 8.4 h
Kd [2]: 240 nM
Kd [3]: 120 nM
concentration at 24 h [4]: 300 nM
Activity (Rattus norvegicus): Active
concentration at 8 h [5]: 349 nM
concentration at 24 h [6]: 35 nM
